ChEMBL document CHEMBL4402547, “Synthesis and Pharmacological Characterization of Conformationally Restricted Retigabine Analogues as Novel Neuronal Kv7 Channel Activators” (J Med Chem, 2020)
Active and inactive are the calls of the source. The rule behind the calls is not given here.

Experiments:
NAT (phase 2 metabolism) = test: Drug metabolism in human liver S9 fractions assessed as assessed as NAT-mediated phase 2 metabolism at 1 mM preincubated for 5 mins followed by NADPH addition and measured after 60 mins by RP-UHPLC-DAD analysis relative to control; format: ADME, subcellular; settings: read-out: Drug metabolism
In short: (§1)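 Compound (2 μL of 1 mM stock) in 100 mM phosphate buffer pH 7.4 with pooled human liver S9, preincubated 5 min, then NADPH added, 37°C for 60 min. For UGT: 5 mM UDPGA, alamethicin, 1 mM MgCl added; for NAT: 2 mM DTT, sulfamethazine, 4.5 mM acetyl DL-carnitine, 0.1 U/mL carnitine acetyltransferase. Stopped with ice-cold methanol; RP-UHPLC-DAD; % turnover = 100 − (60 min/0 min concentration × 100).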

[1] = molecular target: Voltage-gated potassium channel, KQT; KCNQ2(Kv7.2)/KCNQ3(Kv7.3) (Homo sapiens) (UniProt O43526+O43525); test: Activation of human Kv7.2/Kv7.3 expressed in CHO cells assessed as increase in channel current amplitude by whole cell patch clamp electrophysiology assay; format: cell-based
In short: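 Human Kv7.2 plus Kv7.3 cDNAs co-transfected into CHO cells; whole-cell patch clamp at 20–22°C, extracellular solution pH 7.4. Drug applied at 0.01–10 μM to test concentration-dependent current increase.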

[2] = molecular target: T1, Potassium voltage-gated channel subfamily KQT member 2 (Homo sapiens, UniProt O43526); test: Activation of human Kv7.2 expressed in CHO cells assessed as current amplitude at 10 uM measured after 200 secs upon drug wash-out at holding potential of -40 mV by whole cell patch clamp electrophysiology assay; format: cell-based
T1 sequence (O43526 whole entry): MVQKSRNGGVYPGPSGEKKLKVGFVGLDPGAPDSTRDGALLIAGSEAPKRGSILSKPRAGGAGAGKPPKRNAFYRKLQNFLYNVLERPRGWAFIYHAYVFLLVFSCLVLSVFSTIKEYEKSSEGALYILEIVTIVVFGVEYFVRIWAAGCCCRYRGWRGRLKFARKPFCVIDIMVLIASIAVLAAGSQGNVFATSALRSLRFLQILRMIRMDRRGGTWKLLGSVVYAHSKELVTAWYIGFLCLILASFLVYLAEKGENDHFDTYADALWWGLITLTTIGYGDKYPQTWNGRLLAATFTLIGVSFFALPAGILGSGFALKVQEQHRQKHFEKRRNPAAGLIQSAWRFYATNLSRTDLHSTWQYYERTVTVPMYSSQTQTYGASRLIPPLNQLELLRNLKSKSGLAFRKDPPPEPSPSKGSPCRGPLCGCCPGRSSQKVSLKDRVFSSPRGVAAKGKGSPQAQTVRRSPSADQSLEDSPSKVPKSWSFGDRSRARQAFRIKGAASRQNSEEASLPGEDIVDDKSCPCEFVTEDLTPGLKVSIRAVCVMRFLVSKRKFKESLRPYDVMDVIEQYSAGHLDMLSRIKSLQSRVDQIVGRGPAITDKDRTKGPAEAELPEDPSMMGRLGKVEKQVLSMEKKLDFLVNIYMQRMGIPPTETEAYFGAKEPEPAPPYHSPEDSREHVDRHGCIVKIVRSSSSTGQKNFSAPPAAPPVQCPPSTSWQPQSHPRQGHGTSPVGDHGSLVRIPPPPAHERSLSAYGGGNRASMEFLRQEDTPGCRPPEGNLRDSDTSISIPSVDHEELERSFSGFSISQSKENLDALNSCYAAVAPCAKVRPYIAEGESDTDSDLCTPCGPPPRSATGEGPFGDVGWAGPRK

[3] = Hydrophobicity of compound assessed as self aggregating property by measuring decrease in ratio between fluorescence intensity peaks at 372 nm to 383 nm at 0.7 to 100 uM by pyrene based fluorescence spectroscopic method; format: physicochemical
In short: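 DMSO stocks diluted in 0.9% NaCl to 0.7–100 μM, residual DMSO <0.1%. Pyrene used as probe, excited at 334 nm; emission recorded 200–700 nm, ten scans summed, at 25°C. Ratio of peak I (372 nm) to peak III (383 nm) intensity plotted against concentration.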

[4] = molecular target: T1, Potassium voltage-gated channel subfamily KQT member 2; test: Activation of human Kv7.2 expressed in CHO cells assessed as maximal steady-state increase in current amplitude at 10 uM measured after 200 secs at holding potential of -40 mV by whole cell patch clamp electrophysiology assay; format: cell-based
UGT (phase 2 metabolism) = UGT (phase 2 metabolism) (Homo sapiens, UniProt O60656+O75310+O75795+P06133+P0DTE4+P0DTE5+P16662+P19224+P22309+P22310+P35503+P35504+P36537+P54855+Q6UWM9+Q9BY64+Q9HAW7+Q9HAW8+Q9HAW9); test: Drug metabolism in human liver S9 fractions assessed as assessed as UGT-mediated phase 2 metabolism at 1 mM preincubated for 5 mins followed by NADPH addition and measured after 60 mins by RP-UHPLC-DAD analysis relative to control; format: ADME, subcellular; settings: read-out: Drug metabolism; in short: as §1
[5] = molecular target: T2, Potassium voltage-gated channel subfamily KQT member 3 (Homo sapiens) (UniProt O43525); test: Activation of human Kv7.3 expressed in CHO cells assessed as delta V at 30 uM by whole cell patch clamp electrophysiology assay; format: cell-based
T2 sequence (whole entry): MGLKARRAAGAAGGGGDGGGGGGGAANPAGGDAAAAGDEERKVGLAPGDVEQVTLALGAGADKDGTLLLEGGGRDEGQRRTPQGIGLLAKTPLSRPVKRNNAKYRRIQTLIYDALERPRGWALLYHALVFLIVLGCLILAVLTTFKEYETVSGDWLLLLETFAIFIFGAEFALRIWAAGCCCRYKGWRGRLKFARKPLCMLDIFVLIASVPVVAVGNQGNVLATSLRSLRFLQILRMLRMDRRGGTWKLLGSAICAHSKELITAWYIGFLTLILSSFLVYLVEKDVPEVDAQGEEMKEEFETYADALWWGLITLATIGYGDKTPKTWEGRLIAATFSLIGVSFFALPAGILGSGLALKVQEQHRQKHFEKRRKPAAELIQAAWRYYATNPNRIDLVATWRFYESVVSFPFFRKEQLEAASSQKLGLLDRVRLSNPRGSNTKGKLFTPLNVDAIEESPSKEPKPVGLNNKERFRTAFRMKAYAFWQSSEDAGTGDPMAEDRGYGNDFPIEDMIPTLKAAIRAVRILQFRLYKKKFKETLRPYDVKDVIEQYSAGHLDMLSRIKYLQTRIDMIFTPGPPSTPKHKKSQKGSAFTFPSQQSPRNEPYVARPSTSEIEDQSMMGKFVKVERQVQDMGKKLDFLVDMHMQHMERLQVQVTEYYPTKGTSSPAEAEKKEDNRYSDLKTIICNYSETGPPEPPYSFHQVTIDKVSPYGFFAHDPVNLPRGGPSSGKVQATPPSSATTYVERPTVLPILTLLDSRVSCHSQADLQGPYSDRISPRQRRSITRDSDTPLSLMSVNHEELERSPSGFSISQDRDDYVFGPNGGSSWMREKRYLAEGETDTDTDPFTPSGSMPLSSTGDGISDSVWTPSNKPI

[6] = Photostability of compound in pH 7.4 buffer assessed as compound degradation at 100 ug/ml incubated for 4 hrs under natural solar light-irradiation by HPLC analysis relative to control
In short: (§2)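 DMSO solutions diluted in pH 7.4 buffer, held in 1 cm quartz cells and exposed to natural daylight. Light-shielded controls kept at 37°C in foil. Aliquots drawn at set intervals and parent compound loss measured by UHPLC: C18 column, 0.1% TFA water/acetonitrile gradient, 45°C, detection at 254 nm.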

[7] = Photostability of compound in pH 7.4 buffer assessed as compound degradation at 100 ug/ml incubated for 2 hrs under natural solar light-irradiation by HPLC analysis relative to control; in short: as §2
[8] = Lipophilicity, log P of the compound; format: physicochemical; settings: octanol/water
[9] = molecular target: T1, Potassium voltage-gated channel subfamily KQT member 2; test: Activation of human Kv7.2 expressed in CHO cells assessed as half-activation voltage at 0.03 uM in constant voltage pulse by whole cell patch clamp electrophysiology assay (reference value: -38.2 +/- 2 mV); format: cell-based
In short: (§3)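 Transiently transfected CHO cells (human Kv7.2 cDNA in pcDNA3.1, EGFP marker), recorded 24 h post-transfection by whole-cell patch clamp at 20–22°C; extracellular solution in mM 138 NaCl, 2 CaCl₂, 5.4 KCl, 1 MgCl₂, 10 glucose, 10 HEPES, pH 7.4. Constant voltage pulses before and after 0.03 μM compound; conductance/voltage curves fitted to double Boltzmann for V1/2 and maximal conductance.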

[10] = molecular target: T1, Potassium voltage-gated channel subfamily KQT member 2; test: Activation of human Kv7.2 expressed in CHO cells assessed as increase in maximal channel conductance at 0.03 uM in constant voltage pulses by whole cell patch clamp electrophysiology assay; format: cell-based; in short: as §3

SMILES	metabolised at 1 h, 1000 µM (NAT (phase 2 metabolism)) [%]	Activity [1]	Activity [2]	Activity [3]	Activity [4]	metabolised at 1 h, 1000 µM (UGT (phase 2 metabolism)) [%]	Activity [5] [mV]	Drug degradation [6] [%]	Drug degradation [7] [%]	logP [8]	V1/2 [9] [mV]	Activity [10]
CC(C)(C)CC(=O)Nc1ccc2c(ccn2Cc2ccc(C(F)(F)F)cc2)c1	12.7	Dose-dependent effect	inactive	Active	Active	7.42	-21.4	6.62	0.96	5.58		
CCCCCCC(=O)Nc1ccc2c(ccn2Cc2ccc(C(F)(F)F)cc2)c1		Dose-dependent effect	inactive	Active	Active		-26.2	5.82	1.36	6.83	-38.2	Active
CCOC(=O)Nc1ccc(NCc2ccc(F)cc2)cc1N [EZOGABINE]	3.41			Not Active		11.4	-39.9	25.2	9.65		-24.4	inactive
